{"source": "paper PMC6039259", "about": "(Nature medicine, 2018)", "key": {"primary microglia": {"test_system": "primary microglia", "assay": "α-syn PFF-induced activation of primary microglia", "assay_type": "cell-based, mouse", "summary_of_the_method": "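Primary mouse microglia, CD11b-selected from P1 mixed glia, are pretreated with test compound (1 μM), then given α-syn PFF (1 μg/ml). PFF is endotoxin-depleted recombinant mouse α-syn, stirred a week at 37 °C and sonicated. For qPCR, total RNA is normalized to β-actin by 2^−ΔΔCt, with n=3 independent cultures. Cytokines in medium collected 18 hrs post-PFF are measured by mouse cytokine ELISA array.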"}, "[1]": {"test_system": "astrocytes of ventral midbrain", "assay": "qPCR of astrocytes from ventral midbrain of α-syn PFF injected mice", "assay_type": "in vivo"}, "human DA neurons": {"test_system": "human DA neurons", "assay": "α-syn PFF-ACM toxicity in human DA neurons", "assay_type": "cell-based", "conditions": "NLY01 applied to the α-syn PFF treated microglia; alamarBlue, LDH, trypan blue, 5 days"}, "human recombinant GLP-1R": {"molecular_target": "human recombinant GLP-1R (Homo sapiens, UniProt P43220)", "sequence (P43220 24-463)": "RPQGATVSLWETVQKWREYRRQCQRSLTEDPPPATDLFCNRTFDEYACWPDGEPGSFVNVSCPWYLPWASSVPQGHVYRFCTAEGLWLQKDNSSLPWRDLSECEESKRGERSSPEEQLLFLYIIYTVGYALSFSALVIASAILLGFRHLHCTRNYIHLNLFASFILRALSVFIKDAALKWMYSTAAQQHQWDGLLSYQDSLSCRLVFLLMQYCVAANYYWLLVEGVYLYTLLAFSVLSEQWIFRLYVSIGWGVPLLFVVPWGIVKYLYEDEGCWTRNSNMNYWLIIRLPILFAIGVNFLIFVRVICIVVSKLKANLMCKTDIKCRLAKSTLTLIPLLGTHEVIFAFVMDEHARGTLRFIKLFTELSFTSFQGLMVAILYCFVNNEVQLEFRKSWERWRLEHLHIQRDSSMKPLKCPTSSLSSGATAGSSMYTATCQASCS", "assay": "cAMP production in GLP-1R transfected HEK-293/CRE-LUC/GLP1R cells", "assay_type": "cell-based"}, "hA53T α-syn Tg mice": {"test_system": "hA53T α-syn Tg mice", "assay": "hA53T α-synuclein transgenic mouse model", "assay_type": "in vivo"}, "[2]": {"assay": "NLY01 accumulation in brain / BBB penetration", "assay_type": "in vivo, mice"}, "[3]": {"test_system": "human dopaminergic (DA) neurons", "assay": "Direct α-syn PFF toxicity in human DA neurons", "assay_type": "cell-based", "conditions": "direct treatment of DA neurons, NLY01 1 µM, human α-syn PFF 5 µg/ml", "summary_of_the_method": "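Viability is read three ways: alamarBlue per kit protocol, LDH activity in culture medium measured spectrophotometrically, and trypan blue counting. For trypan blue, neurons are trypsin-dissociated to single cells and mixed 1:1 with dye. Live and dead cells are counted on an automated cell counter, with three wells per condition.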"}, "primary astrocytes": {"test_system": "primary astrocytes", "assay": "A1 astrocyte induction by α-syn PFF-MCM in primary astrocytes", "assay_type": "cell-based, mouse", "summary_of_the_method": "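Primary microglia and astrocytes come from P1 CD1 mouse whole brains. Mixed glia are grown 13 days, then split by CD11b positive selection: the bound fraction is microglia and the pour-off is astrocytes. Microglia get α-syn PFF with PBS or test compound (1 μM). Their conditioned medium is applied to astrocytes for 24 hrs, and GFAP is measured by immunoblot.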"}, "[4]": {"test_system": "α-syn PFF injected C57BL6 mice", "assay": "Intrastriatal α-syn PFF mouse model of sporadic PD", "assay_type": "in vivo"}, "[5]": {"test_system": "murine primary cortical cultures", "assay": "α-syn PFF-ACM toxicity in murine primary cortical neurons", "assay_type": "cell-based, mouse", "summary_of_the_method": "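Cortical neurons from E15.5 CD1 embryos are grown in B-27 Neurobasal medium on poly-L-lysine. ACM is made by giving astrocytes 24 h of α-syn PFF-MCM, with or without test compound on the microglia. It is collected with protease inhibitors, concentrated about 50X (10 kDa cutoff) and dosed at 15 μg/ml total protein. Nuclei are stained with Hoechst (7 μM) and PI (2 μM) and counted by computer, relative to control wells.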"}, "[6]": {"conditions": "3 mg/kg s.c. twice a week for five months"}}}
{"substance": "His-Gly-Glu-Gly-Thr-Phe-Thr-Ser-Asp-Leu-Ser-Lys-Gln-Met-Glu-Glu-Glu-Ala-Val-Arg-Leu-Phe-Ile-Glu-Trp-Leu-Lys-Asn-Gly-Gly-Pro-Ser-Ser-Gly-Ala-Pro-Pro-Pro-Ser-Cys(PEG50K)-NH2 [NLY01, pegylated [Cys^40]Exendin-4]", "values": [{"measurement": "uptake of α-syn PFF in microglia", "setting": "primary microglia", "result": "does not interfere"}, {"measurement": "α-syn PFF induced C1q and TNFα release into media, western blot", "setting": "primary microglia; NLY01 1 µM pretreatment", "result": "significantly inhibited"}, {"measurement": "α-syn PFF induced protein levels of IL-1α, TNFα, IL-1ß, C1q, ELISA", "setting": "primary microglia; NLY01 1 μM pretreatment, MCM 18 hrs after α-syn PFF", "result": "reduced"}, {"measurement": "α-syn PFF induced mRNA for Il1a, Il1b, Tnfα, C1qa, Il6, qPCR", "setting": "primary microglia; NLY01 1 μM pretreatment, α-syn PFF 1 μg/ml", "result": "significantly reduces"}, {"measurement": "α-syn PFF induced cytokines (IL-1α, TNFα, IL-1ß, IL-6, leptin), ELISA cytokine array", "setting": "primary microglia; primary microglia, α-syn PFF 1 µg/ml", "result": "reduces"}, {"measurement": "NF-kB pathway", "setting": "primary microglia; α-syn PFF-induced NF-kB nuclear translocation and phosphorylation", "result": "inhibits"}, {"measurement": "α-syn PFF induced A1 astrocyte specific transcripts", "setting": "[1]", "result": "prevented"}, {"measurement": "induction of C3 mRNA in isolated astrocytes", "setting": "[1]; n=4", "result": "blocks"}, {"measurement": "α-syn PFF-ACM induced cell death", "setting": "human DA neurons", "result": "significantly prevents"}, {"measurement": "biologic activity in vitro relative to Exendin-4", "setting": "human recombinant GLP-1R", "result": "comparable biologic activity"}, {"measurement": "prolongation of lifespan", "setting": "hA53T α-syn Tg mice; 3 mg/kg s.c. twice a week from six months of age, n=20", "result": "over 100 days"}, {"measurement": "p-α-syn ser129 immunoreactivity, aggregated α-syn and ubiquitin immunoreactivity", "setting": "hA53T α-syn Tg mice; 3 mg/kg, brainstem", "result": "reduction"}, {"measurement": "microglial and astrocytic activation (Iba-1, GFAP immunoreactivity)", "setting": "hA53T α-syn Tg mice; brainstem", "result": "significantly attenuates"}, {"measurement": "increase of C3 mRNA", "setting": "hA53T α-syn Tg mice; ten-month-old hA53T α-syn Tg mice", "result": "prevented"}, {"measurement": "brain levels", "setting": "[2]; ten-month-old hA53T Tg mice, 3 mg/kg", "result": "reaches high brain levels"}, {"measurement": "blood-brain barrier penetration", "setting": "[2]; wild type (WT) mice", "result": "efficiently penetrates the blood-brain barrier"}, {"measurement": "protection against α-syn PFF induced cell death (alamarBlue, LDH, trypan blue)", "setting": "[3]", "result": "fails to protect"}, {"measurement": "α-syn PFF-MCM induced GFAP", "setting": "primary astrocytes; NLY01 1 μM, 24 hrs, immunoblot", "result": "blocked"}, {"measurement": "induction of A1 astrocytic specific markers", "setting": "primary astrocytes; NLY01 treatment of microglia, but not that of astrocytes", "result": "prevents"}, {"measurement": "Triton X-100 insoluble α-syn and p-α-syn ser129, western blot", "setting": "[4]; [6]", "result": "significantly reduces"}, {"measurement": "α-syn PFF induced reduction in striatal TH immunoreactivity and striatal TH and DAT protein", "setting": "[4]; [6]", "result": "rescued"}, {"measurement": "p-α-syn ser129 immunoreactivity in striatum, ventral midbrain and TH neurons", "setting": "[4]; 3 mg/kg s.c. twice a week for five months, from one month after α-syn PFF", "result": "significantly reduces"}, {"measurement": "α-syn PFF induced loss of TH and Nissl positive neurons in the SNpc", "setting": "[4]; 3 mg/kg s.c. twice a week for five months, n=10", "result": "prevented"}, {"measurement": "ipsilateral amphetamine induced rotation", "setting": "[4]; 5 mg/kg amphetamine i.p., six months after α-syn PFF", "result": "prevented"}, {"measurement": "α-syn PFF induced GFAP immunoreactivity and GFAP level in the ventral midbrain", "setting": "[4]; immunohistochemistry and western blot", "result": "blocked"}, {"measurement": "α-syn PFF induced mRNA for Il1a, Il1b, Tnfα, C1qa, Il6 in ventral midbrain", "setting": "[4]; qPCR, n=4", "result": "blocked"}, {"measurement": "behavioral deficits in accelerating rotarod test and pole test", "setting": "[4]; six months after α-syn PFF", "result": "significantly reduces the behavioral deficits"}, {"measurement": "contralateral forepaw touches, cylinder test", "setting": "[4]; six months after α-syn PFF", "result": "restored"}, {"measurement": "increase in grooming time and reduction in rearing, cylinder test", "setting": "[4]; six months after α-syn PFF", "result": "restored"}, {"measurement": "Iba-1 immunoreactivity and microglial density in the SNpc", "setting": "[4]; six months post injection", "result": "significantly reduces"}, {"measurement": "α-syn PFF-ACM induced cell death", "setting": "[5]; NLY01 (1 µM) applied to the α-syn PFF treated microglia, Hoechst/PI, 48 hrs", "result": "significantly prevents"}, {"measurement": "p-α-syn ser129 levels induced by α-syn PFF-ACM", "setting": "[5]; pretreatment of NLY01 in microglia", "result": "significantly reduced"}]}
